Test [1] deals with T1, Dihydrofolate reductase (Mus musculus) (UniProt P00375).
T1 sequence (whole entry): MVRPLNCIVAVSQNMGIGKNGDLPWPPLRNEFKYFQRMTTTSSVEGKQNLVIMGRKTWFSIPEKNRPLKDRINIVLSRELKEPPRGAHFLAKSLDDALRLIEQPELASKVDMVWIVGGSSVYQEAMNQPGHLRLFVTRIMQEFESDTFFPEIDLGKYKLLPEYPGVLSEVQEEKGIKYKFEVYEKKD
Nature of the test: Binding affinity to Dihydrofolate reductase of L1210/R71 using spectrophotometric assay. A digest of the protocol: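 The enzyme was isolated from MTX-resistant L1210/R71 cultured cells and purified on MTX-agarose. The assay measured ΔA340 at 22 °C in 0.1 M Tris, pH 7.0, with 62 nM enzyme. Enzyme was preincubated 2 min with inhibitor and NADPH, and dihydrofolate was then added to start the reaction. ID₅₀ determined.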

Test [2] is filed under the species Mus musculus. Nature of the test: Percentage increase in life span after 15-17 days. Format: functional. Put shortly:
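Male B6D2F1J mice (20–25 g) were inoculated i.p. with 10⁵ L1210 ascitic leukemia cells on day 0 and randomized into groups of 5. Drug in water at pH 7.5–8.0 was given i.p. from day 1 on qd×9, q2d×5 or b.i.d.×10 schedules. Weight change was recorded at day 7. %ILS = [(T/C) − 1]100, using median survival days; ≥25% counts as significant.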

The species named for test [3] is Mus musculus. Briefly: Percentage increase in life span after 17-18 days. Format: functional. Put shortly: (§1)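 Male B6D2F1J mice (20–25 g), randomized after i.p. inoculation with 10^5 L1210 ascitic leukemia cells on day 0. Drug in water, pH 7.5–8.0, given i.p. on a q2d×5, qd×9 (from day 1) or b.i.d.×10 schedule; 5 mice per group. %ILS = [(T/C) − 1]100 from median survival days of treated versus control mice. Range is survival days.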

Test [4] has as its system Mus musculus. Nature of the test: Toxicity in mice after 17-18 days at a dose of 30 mg/kg/day; value is 17/9. Format: functional.
Test [5] deals with Mus musculus. Briefly: Toxicity in mice after 15-17 days at a dose of 20 mg/kg/day; value is 16/9. Format: functional.
For test [6], the species on record is Mus musculus. Briefly: Percentage increase in life span after 12-15 days. Format: functional. A digest of the protocol:
as §1

Test [7] concerns Mus musculus. Nature of the test: Weight change on day 7 in L1210 Lymphoid Leukemia in mice at a dose of 20 mg/kg/day (qdx9). Format: functional. A digest of the protocol:
(§2)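 Male B6D2F₁J mice (20–25 g) bearing ip L1210 ascites (10⁵ cells, day 0) were used, 5 per group. Drug was given ip in water at pH 7.5–8.0 from day 1 on q2d×5, qd×9 or b.i.d.×10 schedules. Animals were weighed after 7 days and percent weight change recorded.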

For test [8], the system named is Mus musculus. Nature of the test: Toxicity in mice after 12-15 days at a dose of 10 mg/kg/day; value is 13/9. Format: functional.
In test [9] the test system is Mus musculus. Nature of the test: Weight change on day 7 in L1210 Lymphoid Leukemia in mice at a dose of 40 mg/kg/day (qdx9). In kind it is functional. A digest of the protocol:
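Male B6D2F1J mice (20–25 g) were inoculated i.p. with 10⁵ L1210 ascites cells on day 0 and randomized into groups of 5. Drug in water at pH 7.5–8.0 was given i.p. daily for 9 days (qd×9) from day 1. Animals were weighed after 7 days, and the % body-weight change was recorded under a standard NCI protocol.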

The subject of test [10] is Mus musculus. Nature of the test: Weight change on day 7 in L1210 Lymphoid Leukemia in mice at a dose of 30 mg/kg/day (qdx9). In kind it is functional. Put shortly:
as §2

For test [11], the system named is Mus musculus. Nature of the test: Weight change on day 7 in L1210 Lymphoid Leukemia in mice at a dose of 10 mg/kg/day (qd x9). In kind it is functional. Put shortly: as §2
Test [12] is filed under the species Mus musculus. Nature of the test: Percentage increase in life span after 13-20 days. Format: functional. A digest of the protocol: as §1
Another test has as its system L1210. Briefly: Cytotoxicity against L1210 cells. Format: functional. The conditions noted are these: Mus musculus, read-out: ID50 (the source's name).
The test system of test [13] is Mus musculus. Nature of the test: Toxicity in mice after 13-20 days at a dose of 40 mg/kg/day; value is 19/9. In kind it is functional.

In turn, `CN(Cc1cnc2nc(N)nc(N)c2n1)c1ccc(C(=O)NC(CCCCCC(=O)O)C(=O)O)cc1` (centres undefined) displayed an ID50 in test [1] of 35 nM. The ILS (commonly how much longer treated animals lived than controls) in the test filed under Mus musculus [2] came to 78%; in the test filed under Mus musculus [3], 89%; in the test listed under Mus musculus [6] it was 44%; in the test filed under Mus musculus [12], 111%. In addition, the T/C in the test with Mus musculus [4] is recorded as 17; in the test on Mus musculus [5], 16; with Mus musculus [8], 13; in the test with Mus musculus [13], 19. The Weight change in the test with Mus musculus [7] was determined as 7%; in the test with Mus musculus [9], 6%; in the test with Mus musculus [10], 9%; with Mus musculus [11], 11%. For the same compound, the IC50 with L1210 stood at 6.3 nM.

The values are drawn from ChEMBL document CHEMBL1122411 (J Med Chem, 1983).
